{"source": "ChEMBL document CHEMBL4028805", "about": "“Phenylthiazole Antibacterial Agents Targeting Cell Wall Synthesis Exhibit Potent Activity in Vitro and in Vivo against Vancomycin-Resistant Enterococci” (J Med Chem, 2017)", "key": {"[1]": {"tested_on": "Enterococcus faecium", "assay": "Antibacterial activity against vancomycin-resistant Enterococcus faecium clinical isolates after 18 to 22 hrs by broth microdilution method", "assay_type": "functional", "in_short": "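CLSI broth microdilution against panels of enterococcal isolates. E. faecalis grown in TSB, E. faecium in BHI, 37 °C for 18–22 h. MIC is the lowest concentration without visible growth. MIC50 is the value inhibiting 50% of isolates in each group.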"}, "[2]": {"tested_on": "Escherichia coli", "assay": "Antibacterial activity against Escherichia coli 1411 harboring delta-acrAB after 18 to 22 hrs in absence of colistin by broth microdilution method", "assay_type": "functional"}, "[3]": {"tested_on": "Enterococcus faecalis", "assay": "Potentiation of vancomycin-induced antibacterial activity against Enterococcus faecalis HM-934 assessed as fold reduction in vancomycin MIC preincubated for 30 mins followed by vancomycin addition measured after 18 to 21 hrs", "assay_type": "functional", "in_short": "(§1)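 VRE suspensions at 5×10^5 CFU/mL preincubated with compound at ½ × MIC for 30 min at room temperature. […] Fold reduction calculated as vancomycin MIC alone over MIC in combination.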"}, "[4]": {"tested_on": "Caenorhabditis elegans", "assay": "Toxicity in Caenorhabditis elegans AU37 assessed as worm survival at 20 ug/ml after 24 hrs by microscopic analysis", "details": "caenorhabditis elegans, 24 h", "in_short": "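Adult C. elegans AU37, 15–20 per well, exposed in triplicate to 10 or 20 μg/mL, with sterile water as negative control. Viability checked by microscopy. Result reported as percent viable worms after 24 h exposure.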"}, "[5]": {"tested_on": "Enterococcus faecium", "assay": "Bactericidal activity against vancomycin-resistant Enterococcus faecium ATCC 700221 at 4 times MIC after 2 hrs by time-kill assay", "assay_type": "functional", "in_short": "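Late-log cells diluted to ~5 × 10^6 CFU/mL and exposed in triplicate to 4 × MIC, in TSB (E. faecalis HM-201) or BHI (E. faecium ATCC 700221) at 37 °C. Sampled at 0, 2, 4, 6, 8, 10, 12 and 24 h, diluted serially in PBS and plated on TSA or BHI agar. CFU/mL counted after 18–22 h. DMSO served as negative control.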"}, "[6]": {"tested_on": "Escherichia coli", "assay": "Antibacterial activity against tolC deficient Escherichia coli assessed as formation of spheroplasts at 25 ug/ml after 2 hrs by FM4-64/DAPI/SYTOX green staining-based deconvolution microscopic analysis", "assay_type": "functional"}, "[7]": {"tested_on": "Enterococcus faecalis", "assay": "Potentiation of vancomycin-induced antibacterial activity against Enterococcus faecalis HM-201 assessed as fold reduction in vancomycin MIC preincubated for 30 mins followed by vancomycin addition measured after 18 to 21 hrs", "assay_type": "functional", "in_short": "as §1"}, "[8]": {"tested_on": "Escherichia coli", "assay": "Antibacterial activity against tolC deficient Escherichia coli assessed as cell shape defects at 25 ug/ml after 30 mins in presence of sucrose by FM4-64/DAPI/SYTOX Green staining-based deconvolution microscopic analysis", "assay_type": "functional"}, "[9]": {"tested_on": "Acinetobacter baumannii", "assay": "Antibacterial activity against Acinetobacter baumanii ATCC 19606 after 18 to 22 hrs in presence of 1/4 times MIC colistin by broth microdilution method", "assay_type": "functional", "details": "ATCC 19606 = CIP 70.34 = JCM 6841", "in_short": "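Broth microdilution per CLSI guidelines. Gram-negatives grown in TSB. Each strain tested alone and again with colistin at ¼ × MIC to permeabilize the outer membrane. Plates incubated at 37 °C for 18–22 h. MIC read as the lowest concentration showing no visible growth.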"}, "[10]": {"tested_on": "Enterococcus faecalis", "assay": "Synergistic antimicrobial activity against Enterococcus faecalis ATCC 51299 after 20 hrs in presence of ciprofloxacin by checkerboard assay", "assay_type": "functional", "in_short": "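Checkerboard assay. McFarland 0.5 suspension diluted in TSB to 1 × 10^5 CFU/mL. Compound diluted along one plate axis and antibiotic along the other, each starting at 2× or 4× MIC. Incubated 20 h at 37 °C, MIC read as no visible growth. Synergy defined as ΣFIC ≤0.5, additive >0.5 to <2, indifferent 2–4, antagonistic >4.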"}, "[11]": {"tested_on": "Enterococcus faecalis", "assay": "Antibacterial activity against Enterococcus faecalis ATCC 31975 at 4 to 8 times MIC after 48 hrs by broth microdillution method", "assay_type": "functional", "in_short": "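Single-step resistance selection. Cultures of 5 × 10^8 to 5 × 10^10 CFU/mL spread on TSA containing compound at 2×, 4× or 8× MIC and incubated aerobically at 37 °C for 48 h. Colony MICs rechecked by broth microdilution. Frequency calculated as resistant colonies per inoculum.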"}}, "note": "Activity calls are given as the source filed them."}
{"smiles": "CCCCc1ccc(-c2nc(C)c(/C(C)=N/NC(=N)N)s2)cc1", "values": [{"measurement": "MIC50", "setting": "[1]", "result": 2, "unit": "µg/mL"}, {"measurement": "MIC", "setting": "[2]", "result": 4, "unit": "µg/mL"}, {"measurement": "Activity", "setting": "[3]", "result": "inactive"}, {"measurement": "Activity", "setting": "[4]", "result": "Non-Toxic"}, {"measurement": "Activity", "setting": "[5]", "result": "Active"}, {"measurement": "Activity", "setting": "[6]", "result": "Active"}, {"measurement": "Activity", "setting": "[7]", "result": "inactive"}, {"measurement": "Activity", "setting": "[8]", "result": "Active"}, {"measurement": "MIC", "setting": "[9]", "result": 1, "unit": "µg/mL"}, {"measurement": "fractional inhibitory concentration index (FICI)", "setting": "[10]", "result": 0.5}, {"measurement": "Activity", "setting": "[11]", "result": "Active"}]}
